Measured values: article PMC3705926 (Journal of ethnopharmacology, 2010)

Tests used:
5-HT7 [1] = target: T1, 5-HT7 (Homo sapiens, UniProt P34969); assay: Serotonin 5-HT7 receptor radioligand binding; settings: read-out: IC50, binding to serotonin receptor 5-HT7
[2] = tested on: 2ERE-luciferase reporter (ER) in MCF-7 cells; assay: 2ERE-luciferase reporter gene assay in transiently transfected MCF-7 cells; assay type: cell-based, human; settings: 1 μg/ml, 16 h
5-HT1A = target: T2, 5-HT1A (Homo sapiens, UniProt P08908); assay: Serotonin 5-HT1A receptor radioligand binding; settings: read-out: IC50, binding to serotonin receptor 5-HT1A
T2 sequence (P08908 1-422): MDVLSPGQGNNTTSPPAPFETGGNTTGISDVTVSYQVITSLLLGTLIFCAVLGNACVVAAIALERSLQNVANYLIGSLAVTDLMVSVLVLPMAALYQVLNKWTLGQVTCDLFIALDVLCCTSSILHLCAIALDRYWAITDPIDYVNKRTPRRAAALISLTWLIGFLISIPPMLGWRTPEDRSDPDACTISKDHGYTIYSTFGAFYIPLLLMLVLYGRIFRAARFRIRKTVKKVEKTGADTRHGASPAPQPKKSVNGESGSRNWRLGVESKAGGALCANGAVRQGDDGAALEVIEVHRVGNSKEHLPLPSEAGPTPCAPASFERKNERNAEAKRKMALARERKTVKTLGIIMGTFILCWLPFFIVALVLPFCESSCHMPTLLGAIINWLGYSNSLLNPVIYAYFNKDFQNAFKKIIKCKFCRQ
In short: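 Competition binding used Cos M6 cell membrane homogenate with [3H]5-CT (1.0 nM final) in 100 mM Tris-HCl, 1 mM EDTA, 1% ascorbic acid, pH 7.7, at 37°C for 30 min. Binding was stopped by rapid filtration and four ice-cold buffer washes, then counted by scintillation. IC50 came from non-linear curve fitting of at least triplicate determinations.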

5-HT7 [3] = target: T1, 5-HT7; assay: GTP shift experiment, [3H]LSD binding with or without 100 μM GTP
[4] = [3H]-LSD displacement, absence of GTP, two-site fit

T1 sequence (P34969 whole entry): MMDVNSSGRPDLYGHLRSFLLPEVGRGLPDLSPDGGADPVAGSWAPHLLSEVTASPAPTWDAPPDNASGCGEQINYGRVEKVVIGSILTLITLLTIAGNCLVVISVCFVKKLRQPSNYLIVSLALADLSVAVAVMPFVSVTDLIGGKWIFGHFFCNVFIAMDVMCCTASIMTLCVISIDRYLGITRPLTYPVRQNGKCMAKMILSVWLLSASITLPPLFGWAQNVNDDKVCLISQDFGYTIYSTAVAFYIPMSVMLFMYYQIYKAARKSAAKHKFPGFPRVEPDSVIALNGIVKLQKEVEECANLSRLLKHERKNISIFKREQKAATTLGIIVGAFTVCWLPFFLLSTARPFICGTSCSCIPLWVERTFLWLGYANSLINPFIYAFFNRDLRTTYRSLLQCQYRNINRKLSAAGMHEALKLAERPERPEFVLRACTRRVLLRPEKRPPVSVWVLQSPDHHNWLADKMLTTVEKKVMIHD

Row | Substance | IC50 (5-HT7 [1]) | fold increase in luciferase activity [2] | IC50 (5-HT1A) | IC50, high-affinity state (5-HT7 [3]; [4]) | IC50, low affinity state (5-HT7 [3]; [4]) | Ki, high-affinity state (5-HT7 [3]; [4]) | Ki, low affinity state (5-HT7 [3]; [4]) | agonist/antagonist character at the 5-HT7 receptor (5-HT7 [3]; from GTP shift of the binding curve) | IC50 after addition of GTP (monophasic, low-affinity state) (5-HT7 [3]; with 100 μM GTP) | Ki after addition of GTP (5-HT7 [3]; with 100 μM GTP)
1 | piperolide [Compound 3] | 34.7 µM | 8.4 fold |  |  |  |  |  |  |  | 
2 | 5, 6-Z-fadyenolide [Compound 2] | 23.2 µM | 9.8 fold |  |  |  |  |  |  |  | 
3 | 9, 10-methylenedioxy-5, 6-Z-fadyenolide [Compound 1] | 8.3 µM | not active | 16.1 µM | 0.014 µg/mL | 37.7 µg/mL | 0.00848 µg/mL | 0.0267 µg/mL | partial agonist | 11.5 µg/mL | 6880 µg/mL
